Activity calls are given as the source filed them. The rule behind the calls is not given here.
Assays:
[1] = Displacement of [3H]muscimol from GABAA receptor in rat synaptic membrane after 60 mins by scintillation counting analysis; type: cell membranes
Summary of the method: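 Membranes from cortex and central hemispheres of male SPRD rat brains, washed repeatedly in 50 mM Tris-HCl pH 7.4. 70–80 μg protein per well incubated with [3H]muscimol. Separated by GF/C filtration with ice-cold buffer washes; bound radioactivity counted by scintillation. Nonspecific binding defined with 1.0 mM GABA.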

[2] = target: T1, Gamma-aminobutyric acid receptor subunit rho-1 (Homo sapiens, UniProt P24046); experiment: Agonist activity at human GABAA rho1 receptor expressed in TSA201 cells at 300 to 500 uM after 1 min by FLIPR assay; type: cell-based
T1 sequence (P24046 whole entry): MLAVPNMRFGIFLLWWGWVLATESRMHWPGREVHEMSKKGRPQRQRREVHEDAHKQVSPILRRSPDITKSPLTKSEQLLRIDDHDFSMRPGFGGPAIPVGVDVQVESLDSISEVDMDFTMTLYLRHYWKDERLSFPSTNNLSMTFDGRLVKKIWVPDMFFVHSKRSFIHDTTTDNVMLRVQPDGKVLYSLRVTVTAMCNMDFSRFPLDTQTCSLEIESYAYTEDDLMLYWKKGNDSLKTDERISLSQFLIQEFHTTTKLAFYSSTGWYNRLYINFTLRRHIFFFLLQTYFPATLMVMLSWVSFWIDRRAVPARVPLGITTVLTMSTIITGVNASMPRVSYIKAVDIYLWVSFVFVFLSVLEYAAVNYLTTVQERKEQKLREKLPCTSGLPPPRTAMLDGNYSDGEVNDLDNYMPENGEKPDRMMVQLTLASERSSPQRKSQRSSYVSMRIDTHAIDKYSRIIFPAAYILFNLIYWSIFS

[3] = target: T1, Gamma-aminobutyric acid receptor subunit rho-1; experiment: Agonist activity at human GABAA rho1 receptor expressed in TSA201 cells after 1 min by FLIPR assay; type: cell-based
Summary of the method: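 tsA201 cells transfected with 5 μg human ρ1 cDNA, then plated on poly-D-lysine plates for 16–24 h. Loaded with FLIPR membrane potential blue dye in Krebs buffer (pH 7.4), 30 min at 37 °C. Emission at 560 nm (excitation 530 nm) recorded before and up to 1 min after agonist addition. Curves fitted from ΔFU; duplicate, at least three times.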

[4] = target: T2, GABA-A receptor; alpha-1/beta-2/gamma-2 (Homo sapiens) (UniProt P14867+P47870+P18507); experiment: Agonist activity at human GABAA alpha1beta2gamma2S receptor expressed in TSA201 cells at 300 to 500 uM after 1 min by FLIPR assay; type: cell-based
[5] = target: T3, GABA-A receptor; alpha-1/beta-2/gamma-2 (Homo sapiens, UniProt P14867+P18507+P47870); experiment: Agonist activity at human GABAA alpha1beta2gamma2S receptor expressed in TSA201 cells after 1 min by FLIPR assay; type: cell-based
T3 sequence (P14867 whole entry): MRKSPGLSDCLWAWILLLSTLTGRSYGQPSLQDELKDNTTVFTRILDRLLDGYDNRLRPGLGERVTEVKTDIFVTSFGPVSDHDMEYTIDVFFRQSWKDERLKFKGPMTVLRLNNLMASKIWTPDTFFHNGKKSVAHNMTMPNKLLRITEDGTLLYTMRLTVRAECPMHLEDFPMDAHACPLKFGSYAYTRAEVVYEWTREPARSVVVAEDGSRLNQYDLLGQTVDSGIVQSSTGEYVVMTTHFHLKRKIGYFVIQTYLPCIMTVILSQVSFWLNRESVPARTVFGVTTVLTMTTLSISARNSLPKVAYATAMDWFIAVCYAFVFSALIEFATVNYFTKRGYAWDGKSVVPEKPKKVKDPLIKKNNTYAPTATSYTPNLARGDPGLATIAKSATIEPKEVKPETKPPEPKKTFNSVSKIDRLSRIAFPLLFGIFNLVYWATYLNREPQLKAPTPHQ
T3 sequence (P47870 whole entry): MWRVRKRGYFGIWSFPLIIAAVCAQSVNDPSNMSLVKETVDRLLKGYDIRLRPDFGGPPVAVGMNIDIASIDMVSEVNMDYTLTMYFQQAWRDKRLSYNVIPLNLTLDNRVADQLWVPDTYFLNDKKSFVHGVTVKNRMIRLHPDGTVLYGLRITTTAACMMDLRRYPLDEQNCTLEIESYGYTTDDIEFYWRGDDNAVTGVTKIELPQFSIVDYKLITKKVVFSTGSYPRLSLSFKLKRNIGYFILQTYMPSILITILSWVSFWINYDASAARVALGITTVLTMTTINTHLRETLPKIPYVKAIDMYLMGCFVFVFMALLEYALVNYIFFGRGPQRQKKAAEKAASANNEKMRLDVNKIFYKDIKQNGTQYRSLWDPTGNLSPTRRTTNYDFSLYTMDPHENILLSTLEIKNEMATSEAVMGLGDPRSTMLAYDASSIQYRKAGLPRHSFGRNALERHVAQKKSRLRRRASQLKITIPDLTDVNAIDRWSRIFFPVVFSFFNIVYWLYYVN
T3 sequence (P18507 whole entry): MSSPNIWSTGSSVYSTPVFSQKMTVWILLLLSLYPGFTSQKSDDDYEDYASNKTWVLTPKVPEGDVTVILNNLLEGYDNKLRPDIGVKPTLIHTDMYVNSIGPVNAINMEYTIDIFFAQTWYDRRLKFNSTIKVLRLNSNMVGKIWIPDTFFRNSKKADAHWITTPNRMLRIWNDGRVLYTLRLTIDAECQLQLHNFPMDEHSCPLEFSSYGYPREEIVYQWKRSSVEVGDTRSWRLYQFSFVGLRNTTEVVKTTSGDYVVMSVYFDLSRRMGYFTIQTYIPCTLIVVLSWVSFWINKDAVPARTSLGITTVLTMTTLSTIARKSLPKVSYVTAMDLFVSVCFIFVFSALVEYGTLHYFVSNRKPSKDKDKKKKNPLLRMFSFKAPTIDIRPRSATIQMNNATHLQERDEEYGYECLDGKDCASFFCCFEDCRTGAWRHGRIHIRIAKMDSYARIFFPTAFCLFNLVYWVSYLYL
Summary of the method: (§1)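 tsA201 cells transfected with 1 μg α (1, 2, 3 or 5), 1 μg β2 and 3 μg γ2S cDNA (Polyfect). Cells replated onto poly-D-lysine plates and assayed 16–24 h later. Loaded with FMP blue dye in Krebs buffer pH 7.4 for 30 min at 37 °C.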

[6] = target: T4, GABA A receptor alpha-2/beta-2/gamma-2 (Homo sapiens, UniProt P18507+P47869+P47870); experiment: Agonist activity at human GABAA alpha2beta2gamma2S receptor expressed in TSA201 cells after 1 min by FLIPR assay; type: cell-based; summary of the method: as §1
T4 sequence (P47870 whole entry): T3 sequence (P47870 whole entry)
T4 sequence (P18507 whole entry): T3 sequence (P18507 whole entry)
T4 sequence (P47869 whole entry): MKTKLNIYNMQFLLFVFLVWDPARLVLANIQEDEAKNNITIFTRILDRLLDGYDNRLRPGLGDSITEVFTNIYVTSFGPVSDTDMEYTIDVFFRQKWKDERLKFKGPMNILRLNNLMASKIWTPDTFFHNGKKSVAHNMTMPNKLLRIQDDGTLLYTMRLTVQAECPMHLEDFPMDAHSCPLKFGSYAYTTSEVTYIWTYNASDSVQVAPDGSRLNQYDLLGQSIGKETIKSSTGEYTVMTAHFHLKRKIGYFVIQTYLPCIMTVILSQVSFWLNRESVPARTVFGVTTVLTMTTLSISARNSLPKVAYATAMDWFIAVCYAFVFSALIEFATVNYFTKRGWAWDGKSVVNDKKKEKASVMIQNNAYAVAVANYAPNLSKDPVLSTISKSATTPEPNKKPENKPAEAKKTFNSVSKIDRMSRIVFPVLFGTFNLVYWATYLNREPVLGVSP

[7] = target: T5, GABA A receptor alpha-3/beta-2/gamma-2 (Homo sapiens, UniProt P18507+P34903+P47870); experiment: Agonist activity at human GABAA alpha3beta2gamma2S receptor expressed in TSA201 cells after 1 min by FLIPR assay; type: cell-based; summary of the method: as §1
T5 sequence (P47870 whole entry): T3 sequence (P47870 whole entry)
T5 sequence (P18507 whole entry): T3 sequence (P18507 whole entry)
T5 sequence (P34903 whole entry): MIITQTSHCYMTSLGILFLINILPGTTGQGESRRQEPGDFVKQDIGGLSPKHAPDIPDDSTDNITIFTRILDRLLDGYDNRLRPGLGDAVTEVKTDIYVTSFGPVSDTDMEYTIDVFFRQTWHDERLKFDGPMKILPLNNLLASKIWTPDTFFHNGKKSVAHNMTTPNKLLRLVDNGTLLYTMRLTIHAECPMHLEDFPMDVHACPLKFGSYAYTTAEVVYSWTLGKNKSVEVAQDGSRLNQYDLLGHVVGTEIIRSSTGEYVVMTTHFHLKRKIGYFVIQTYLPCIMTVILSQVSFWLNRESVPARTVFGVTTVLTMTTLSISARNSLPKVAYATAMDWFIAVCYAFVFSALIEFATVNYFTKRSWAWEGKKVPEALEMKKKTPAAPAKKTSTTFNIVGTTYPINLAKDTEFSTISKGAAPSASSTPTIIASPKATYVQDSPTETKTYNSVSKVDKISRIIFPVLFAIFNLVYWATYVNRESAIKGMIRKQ

[8] = Agonist activity at human GABAA alpha5beta2gamma2S receptor expressed in TSA201 cells after 1 min by FLIPR assay; type: cell-based; conditions: tsA201, 1 min
[9] = target: T1, Gamma-aminobutyric acid receptor subunit rho-1; experiment: Agonist activity at human GABAA rho1 receptor expressed in HEK293 cells at up to 300 uM by patch clamp electrophysiology assay; type: cell-based
[10] = target: T2, GABA-A receptor; alpha-1/beta-2/gamma-2 (Homo sapiens); experiment: Agonist activity at human GABAA alpha1beta2gamma2S receptor expressed in HEK293 cells by patch clamp electrophysiology assay relative to GABA; type: cell-based
[11] = target: T3, GABA-A receptor; alpha-1/beta-2/gamma-2; experiment: Agonist activity at human GABAA alpha1beta2gamma2S receptor expressed in HEK293 cells by patch clamp electrophysiology assay; type: cell-based
[12] = target: T2, GABA-A receptor; alpha-1/beta-2/gamma-2 (Homo sapiens); experiment: Agonist activity at human GABAA alpha1beta2gamma2S receptor expressed in HEK293 cells at up to 300 uM by patch clamp electrophysiology assay; type: cell-based

| SMILES | Ki [1] [µM] | pKi [1] | EC50 [3] [µM] | EC50 [5] [µM] | Activity [9] | Rmax [10] [%] | EC50 [11] [µM] | further results |
| --- | --- | --- | --- | --- | --- | --- | --- | --- |
| NCc1cn(O)nc1-c1ccc(-c2ccccc2)cc1 | 13 | 4.89 | > 500 | > 300 |  |  |  | Activity [2]: inactive; Activity [4]: inactive |
| NCc1cn(O)nc1N | > 100 |  |  |  |  |  |  |  |
| NCc1cc(O)no1 [MUSCIMOL] | 0.007 |  | 0.7 | 0.54 |  |  |  | EC50 [6]: 0.41 µM; EC50 [7]: 0.21 µM; EC50 ([8]; read-out: EC50): 0.054 µM; EC50 ([8]; read-out: pEC50 (converted)): 0.0537 µM |
| NCc1cn(O)nc1CCc1ccncc1 | > 100 |  |  |  |  |  |  |  |
| NCc1cnn(O)c1Br | 2.8 | 5.56 |  |  | inactive | > 23 | > 100 |  |
| Cc1c(O)noc1CN | 54 | 4.28 |  |  | inactive |  |  | Activity [12]: inactive |
| Cc1c(CN)cnn1O | 15 | 4.82 | > 500 | > 500 | inactive | > 64 | > 10 |  |
| NCc1cnn(O)c1Cl | 0.63 | 6.2 | > 500 | 29 | inactive | > 72 | > 30 |  |
| CCc1nn(O)cc1CN | 94 | 4.03 | > 500 | > 500 |  |  |  |  |
| NCc1cn(O)nc1-c1cccc(-c2ccccc2)c1 | 17 | 4.81 | > 500 | > 500 |  |  |  | Activity [2]: inactive; Activity [4]: inactive |

Reference: ChEMBL document CHEMBL2311400, “Synthesis and biological evaluation of 4-(aminomethyl)-1-hydroxypyrazole analogues of muscimol as γ-aminobutyric acid(a) receptor agonists” (J Med Chem, 2013)
